The text below walks through data of ChEMBL document CHEMBL1146686, “Phenolic thiazoles as novel orally-active neuroprotective agents” (Bioorg Med Chem Lett, 2004).

The species named for the assay is Rattus norvegicus. The assay can be described thus: Compound tested to inhibit (LPO) lipid peroxidation was determined in rat brain microsomes. Format: functional. The procedure, abridged:
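Rat brain microsomes; lipid peroxidation induced by Fe2+. Antioxidant activity read as reduction of malondialdehyde formed from unsaturated fatty acid peroxidation.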

For orientation: IC50 means the concentration that gives 50% inhibition. A lower IC50 goes with higher potency. As to `Cc1cc(C(C)(C)C)c(O)c(C(C)(C)C)c1` [BUTYLATED HYDROXYTOLUENE], the IC50 is 30 µM.
For `CC1=NN(c2ccccc2)C(=O)C1` [EDARAVONE] the value was 32 µM.
